Results published in ChEMBL document CHEMBL1158679, “Synthetic analogues of irlbacholine: a novel antifungal plant metabolite isolated from Irlbachia alata” (1999).
Values after ≈ are worked out from the molar mass of the structure shown.

Assays:
Format in all cases: functional
Candida albicans [1] = assay: Antifungal activity against Candida albicans ATCC 10259 by standard microdilution method
Summary of the method: (§1)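 Minimum inhibitory concentration measured by standard broth microdilution in 96-well microplates against the named yeast strain.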

Cryptococcus neoformans [2] = assay: Antifungal activity against Cryptococcus neoformans ATCC 36556 by standard microdilution method; summary of the method: as §1
Candida albicans [3] = assay: Antifungal activity against Candida albicans B311 by standard microdilution method; summary of the method: as §1
Candida albicans [4] = assay: Antifungal activity against Candida albicans 572-27 by standard microdilution method; summary of the method: as §1
Cryptococcus neoformans [5] = assay: Antifungal activity against Cryptococcus neoformans 96-69 by standard microdilution method
Aspergillus fumigatus = assay: Antifungal activity against Aspergillus fumigatus ATCC 13073 by standard microdilution method
Summary of the method: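 MIC read from a 96-well microplate broth microdilution run by the standard method, with Sabouraud dextrose broth as the medium for A. fumigatus ATCC 13073.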

MIC (Candida albicans [1]) [µg/mL]	MIC (Cryptococcus neoformans [2]) [µg/mL]	MIC (Candida albicans [3]) [µg/mL]	MIC (Candida albicans [4]) [µg/mL]	MIC (Cryptococcus neoformans [5]) [µg/mL]	MIC (Aspergillus fumigatus) [µg/mL]	SMILES
0.5	0.5	1	1	0.5	3.1	C[N+](C)(C)CCOP(=O)(O)OCCCCCCCCCCCCCCCCCl.[Cl-]
125 (≈ 516 µM)	62.5 (≈ 258 µM)	250 (≈ 1030 µM)	250 (≈ 1030 µM)	125 (≈ 516 µM)	> 500	CCCCCCCCCCCCCCCCO [CETYL ALCOHOL]
> 500	500 (≈ 811 µM)		> 500	> 500		C[N+](C)(C)CCOP(=O)([O-])OCCCCCCCCCCCCCCCCCCOP(=O)([O-])OCC[N+](C)(C)C
250	62.5	250	125	62.5	> 500	CCCCCCCCCCCCCCCCOP(=O)(O)O [HEXADECYL DIHYDROGEN PHOSPHATE]
62.5 (≈ 98.8 µM)	62.5 (≈ 98.8 µM)	125 (≈ 198 µM)	125 (≈ 198 µM)	125 (≈ 198 µM)		O=P(O)(OCCBr)OCCCCCCCCCCCCCCCCOP(=O)(O)OCCBr
7.8	1	7.8	3.9	0.5		C[N+](C)(C)CCOP(=O)(O)OCCCCCCCCCCCCCCCl.[Cl-]
125 (≈ 299 µM)	62.5 (≈ 149 µM)	250 (≈ 598 µM)	250 (≈ 598 µM)	125 (≈ 299 µM)	> 500	O=P(O)(O)OCCCCCCCCCCCCCCCCOP(=O)(O)O
500 (≈ 939 µM)	250 (≈ 469 µM)	500 (≈ 939 µM)	500 (≈ 939 µM)	250 (≈ 469 µM)		C[N+](C)(C)CCOP(=O)([O-])OCCCCCCCCCCCCOP(=O)([O-])OCC[N+](C)(C)C
> 500	500 (≈ 698 µM)		> 500	500 (≈ 698 µM)		O=P(O)(OCCBr)OCCCCCCCCCCCCCCCCCCCCCCOP(=O)(O)OCCBr
125 (≈ 212 µM)	125 (≈ 212 µM)	250 (≈ 425 µM)	125 (≈ 212 µM)	125 (≈ 212 µM)	25 (≈ 42.5 µM)	C[N+](C)(C)CCOP(=O)([O-])OCCCCCCCCCCCCCCCCOP(=O)([O-])OCC[N+](C)(C)C
1.25 (≈ 1.86 µM)	0.04 (≈ 0.0594 µM)	1 (≈ 1.49 µM)	1 (≈ 1.49 µM)	0.5 (≈ 0.743 µM)	0.08 (≈ 0.119 µM)	C[N+](C)(C)CCOP(=O)([O-])OCCCCCCCCCCCCCCCCCCCCCCOP(=O)([O-])OCC[N+](C)(C)C

The next lines start with the molecule.

SMILES	MIC (Candida albicans [1]) [µg/mL]	MIC (Cryptococcus neoformans [2]) [µg/mL]	MIC (Candida albicans [3]) [µg/mL]	MIC (Candida albicans [4]) [µg/mL]	MIC (Cryptococcus neoformans [5]) [µg/mL]	MIC (Aspergillus fumigatus) [µg/mL]
CCCCCCCCCCCCCCCCOP(=O)(O)OCC[N+](C)(C)C.[Cl-]	0.5	0.5	1	1	0.5	
C[N+](C)(C)CCOP(=O)([O-])OCCCCCCCCCCCCCCCCCCCCOP(=O)([O-])OCC[N+](C)(C)C	> 500	15.6 (≈ 24.2 µM)		> 500	15.6 (≈ 24.2 µM)	
C[N+](C)(C)CCOP(=O)([O-])OCCCCCCCCCCCCCCOP(=O)([O-])OCC[N+](C)(C)C	250 (≈ 446 µM)	250 (≈ 446 µM)	250 (≈ 446 µM)	250 (≈ 446 µM)	250 (≈ 446 µM)	
C[N+](C)(C)CCOP(=O)([O-])OCCCCCCCCCCCCCCCCCCCCCCOP(=O)([O-])OCC[N+](C)(C)C.Cl	1.25	0.04	0.5	0.5	0.5	0.08
CCCCCCCCCCCCCCCCCCCCCCOP(=O)(O)OCC[N+](C)(C)C.[Cl-]	500	250	500	500	500	
O=P(O)(O)OCCCCCCCCCCCCCCCCCCCCCCOP(=O)(O)O	250 (≈ 497 µM)	62.5 (≈ 124 µM)	250 (≈ 497 µM)	250 (≈ 497 µM)	125 (≈ 249 µM)	> 500
O=P(OCCCCCCCCCCCCCCCCOP(=O)(Oc1ccccc1)Oc1ccccc1)(Oc1ccccc1)Oc1ccccc1	125 (≈ 173 µM)	62.5 (≈ 86.5 µM)	250 (≈ 346 µM)	250 (≈ 346 µM)	125 (≈ 173 µM)	> 500
OCCCCCCCCCCCCCCCCCCCCCCO	> 500	> 500	> 500	> 500	> 500	> 500
O=P(OCCCCCCCCCCCCCCCCCCCCCCOP(=O)(Oc1ccccc1)Oc1ccccc1)(Oc1ccccc1)Oc1ccccc1	125 (≈ 155 µM)	125 (≈ 155 µM)	250 (≈ 310 µM)	250 (≈ 310 µM)	125 (≈ 155 µM)	> 500
C[N+](C)(C)CCOP(=O)([O-])OCCCCCCCCCCCCCCCCCCCCCCCCOP(=O)([O-])OCC[N+](C)(C)C	31.2 (≈ 44.5 µM)	3.9 (≈ 5.56 µM)	62.5 (≈ 89.2 µM)	62.5 (≈ 89.2 µM)	7.8 (≈ 11.1 µM)	
OCCCCCCCCCCCCCCCCO	125 (≈ 484 µM)	62.5 (≈ 242 µM)	250 (≈ 967 µM)	250 (≈ 967 µM)	62.5 (≈ 242 µM)	> 500
